These results are taken from ChEMBL document CHEMBL1154478, “Novel imidazo[1,2-a]naphthyridinic systems (part 1): synthesis, antiproliferative and DNA-intercalating activities” (2008).

Molecules are shown by their SMILES. Activity calls are given as the source filed them. No cut-off for these calls is given here.

For one test, the system named is HT-1080. Description: Antiproliferative activity against human HT1080 cells after 48 hrs by SRB assay. It is filed as functional. The following applies: HT-1080, 48 h. In outline:
(§1)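 Cells were grown in high-glucose DMEM with 5% defined bovine calf serum and pre-incubated 24 h at 37 °C in 5% CO2. Drugs were freshly dissolved in DMSO, diluted in medium and added in serial dilutions, with DMSO kept below 0.5%, and incubated 48 h. Cells were fixed with cold TCA (10% final, 60 min at 4 °C), stained 15 min with 0.1% SRB in 1% acetic acid, and the dye solubilized in Tris base. Absorbance was read at 585 nm and growth inhibition % calculated against a control plate fixed on the treatment day.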

In another test the test system is HT-29. Description: Antiproliferative activity against human HT-29 cells after 48 hrs by SRB assay. Format: functional. Particulars: HT-29, 48 h. The method, boiled down:
as §1

The subject of another test is M21. In words: Antiproliferative activity against human M21 cells after 48 hrs by SRB assay. Format: functional. The following applies: M21, 48 h. The method, boiled down: as §1
Test [1] relates to MCF7. In words: Antiproliferative activity against human MCF7 cells after 48 hrs by SRB assay. It is filed as functional. The following applies: MCF7, 48 h. In outline:
as §1

Test [2] in a line: Binding affinity to pGEM-9Zf(-) DNA assessed as effect on DNA migration at 40 uM by gel electrophoresis. In outline:
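Human topo1 was then added and the mix held 2 h at 37 °C in the dark. The reaction was stopped with SDS and proteinase K (1 h, 45 °C). Products were run on 1% agarose with 0.1% SDS in TBE (16 h, 1.25 V/cm), stained with ethidium bromide, and re-run 2 h at 2 V/cm. Ethidium bromide served as the intercalation reference and camptothecin as the poison control.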

Test [3] relates to MCF7. In words: Cell cycle arrest in human MCF7 cells assessed as accumulation at G2/M phase at 6.6 uM after 24 hrs by flow cytometry. Format: functional, cell-based. In outline: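 Exponentially growing MCF-7 cells were exposed to compound or DMSO control for 4, 24 or 48 h and analysed by flow cytometry with 488 nm argon laser excitation. Cell-cycle distribution was expressed as the treated/control ratio.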

`Cc1ccc2ccn3ccnc3c2n1`: the GI50 in the test on HT-1080, in the test with HT-29, with M21 and in the test on MCF7 [1] was greater than 100 µM each time.

Turning to `c1ccc2c(c1)CCc1cc3c(ccc4nccn43)nc1-2`, the GI50 in the test with HT-1080 was determined as 32.7 µM; with HT-29 it was 27.8 µM; with M21 it was 52 µM; in the test on MCF7 [1], 20.9 µM.

Consider `c1ccc(-c2ccc3c(ccc4nccn43)n2)cc1`, for which the GI50 in the test on HT-1080 stood at 43.3 µM; with HT-29, 55.8 µM; with M21 it was 70.1 µM; with MCF7 [1], 51.8 µM.

Consider `CCOC(=O)C1CCc2nc3ccc4nccn4c3cc2C1` (stereo not drawn), for which the GI50 in the test on HT-1080, in the test with HT-29, in the test with M21 and in the test with MCF7 [1] was greater than 100 µM each time.

Consider `CCOC(=O)C1CCc2nc3c(ccn4ccnc34)cc2C1` (stereo not drawn), for which the GI50 stood at 64.9 µM in the test with HT-1080, 79.6 µM with HT-29, 80.3 µM in the test on M21 and 57.7 µM with MCF7 [1].

On to `c1cn2c(ccc3nc4c(cc32)CCCC4)n1`, for which the GI50 with HT-1080, in the test on HT-29, with M21 and in the test on MCF7 [1] was greater than 100 µM throughout.

`c1ccc2cc3nc4c(ccn5ccnc45)cc3cc2c1`: the GI50 with HT-1080 turned out to be 20.7 µM; with HT-29 it was 18.3 µM; in the test with M21, 25.2 µM; in the test on MCF7 [1] it was 21.5 µM.

Turning to `c1ccc2c(c1)CCc1nc3c(ccn4ccnc34)cc1-2`, the GI50 is 41.4 µM in the test with HT-1080, 49.2 µM in the test on HT-29, 64.8 µM with M21 and 46.5 µM with MCF7 [1].

In the case of `c1ccc2c(c1)CCc1cc3ccn4ccnc4c3nc1-2`, the result (in test [2]; with MCF7 [3]) was Active. For the same molecule, the GI50 turned out to be 13.4 µM with HT-1080, 7.2 µM in the test on HT-29, 8.1 µM in the test with M21 and 6.6 µM in the test with MCF7 [1].

Consider `Cc1cc2c(ccc3nccn32)nc1C`, for which the GI50 with HT-1080, in the test with HT-29, in the test on M21 and with MCF7 [1] was greater than 100 µM each time.

Take `c1cn2ccc3cc4c(nc3c2n1)CCCC4`: the GI50 with HT-1080, in the test with HT-29, in the test with M21 and with MCF7 [1] was greater than 100 µM throughout.

On to `COc1cc(NS(C)(=O)=O)ccc1Nc1c2ccccc2nc2ccccc12` [AMSACRINE], for which the GI50 in the test with HT-1080 came out at 1.6 µM; in the test on HT-29, 16.8 µM; with M21 it was 49.6 µM; in the test with MCF7 [1], 5.6 µM.

With `CCc1ccc2c(ccc3nccn32)n1`, the GI50 in the test with HT-1080, in the test on HT-29, in the test with M21 and with MCF7 [1] was greater than 100 µM throughout.

Turning to `O=C1CCCc2nc3ccc4nccn4c3cc21`, the GI50 in the test with HT-1080, in the test on HT-29, in the test with M21 and in the test with MCF7 [1] was greater than 100 µM each time.

`Cc1cc2ccn3ccnc3c2nc1C`: the GI50 with HT-1080, with HT-29, in the test with M21 and in the test on MCF7 [1] was greater than 100 µM throughout.

As to `O=C1CCCc2nc3c(ccn4ccnc34)cc21`, the GI50 in the test with HT-1080, in the test on HT-29, in the test with M21 and with MCF7 [1] was greater than 100 µM in each case.

On to `Cc1ccc2c(ccc3nccn32)n1`, for which the GI50 with HT-1080, in the test with HT-29, in the test on M21 and with MCF7 [1] was greater than 100 µM throughout.

Consider `c1ccc(-c2ccc3ccn4ccnc4c3n2)cc1`, for which the GI50 with HT-1080 was determined as 57.7 µM; in the test on HT-29, 48.4 µM; in the test with M21, 56.5 µM; with MCF7 [1], 60.5 µM.

Turning to `CCc1ccc2ccn3ccnc3c2n1`, the GI50 with HT-1080, in the test on HT-29, in the test on M21 and with MCF7 [1] was greater than 100 µM each time.
